# Assay results from different studies.
# pIC50: −log10 of the molar value.
# Read-out: cell growth or viability
Compound,cell line,test,conditions,endpoint,result
Nc1nc2sc(CCCCCCc3ccc(C(=O)N[C@@H](CCC(=O)O)C(=O)O)cc3)cc2c(=O)[nH]1,R2/PCFT4,,"96 h, pH 7.2",pIC50,< 6.00
COc1cccc2c1C(=O)c1c(O)c3c(c(O)c1C2=O)C[C@@](O)(C(=O)CO)C[C@@H]3O[C@H]1C[C@H](N)[C@H](O)[C@H](C)O1,HUVEC,MTT,48 h,IC50,2 µg/mL
O=C(Nc1cccc2cccnc12)c1cnccn1,HFF-1,MTT,,pIC50,< 4.52
C=CCNC1=C2C[C@@H](C)C[C@H](OC)[C@H](O)[C@@H](C)/C=C(\C)[C@H](OC(N)=O)[C@@H](OC)/C=C\C=C(/C)C(=O)NC(=CC1=O)C2=O,HUVEC,MTT,,pIC50,5.92
Nc1nc2sc(CCCCCCCCc3ccc(C(=O)N[C@@H](CCC(=O)O)C(=O)O)cc3)cc2c(=O)[nH]1,R2/PCFT4,,"96 h, pH 7.2",pIC50,< 6.00
CC(C)C[C@H](NC(=O)[C@H](Cc1ccccc1)NC(=O)c1cnccn1)B(O)O,NCI-H2286,ATP luminescence,,pIC50,8.18
CCCON(Cc1ccc(C(=O)NO)cc1)C(=O)Nc1ccc(N(C)C)cc1,HAL-01,ATP luminescence,72 h,pIC50,4.86
CCOc1cc(-c2nc3ccc(C)cc3[nH]2)ccc1O,C26,MTT,48 h,pIC50,4.48
Cc1ccc(-c2ccc(O)cc2)c(C(=C2C=CC(=O)C=C2)c2ccc(O)cc2)c1C#Cc1ccc(O)cc1,HUVEC,MTT,48 h,pIC50,< 4.30
CN1c2ccccc2C(=O)N2[C@H](C(=O)Nc3ccc(/C=C/C(=O)NO)cc3)Cc3c([nH]c4ccccc34)[C@@H]12,HUVEC,,,pIC50,5.13
COc1cc(Nc2nccc(-c3cnn4nc(OC)ccc34)n2)cc(C(F)(F)F)c1,NCI-H1048,ATP luminescence,,pIC50,6.42
CCCCN(Cc1ccc(C(=O)NO)cc1)C(=O)Nc1ccccc1,HAL-01,ATP luminescence,72 h,pIC50,5.04
Nc1nc2sc(CCCc3ccc(C(=O)N[C@@H](CCC(=O)O)C(=O)O)cc3)cc2c(=O)[nH]1,R2/PCFT4,,"96 h, pH 7.2",pIC50,< 6.00
O=C(/C=C/C=C/c1ccc2c(c1)OCO2)N1CCCCC1,HUVEC,MTT,48 h,IC50,41.6 µg/mL
